Data: ChEMBL document CHEMBL4118028, “Sesquiterpene Quinones/Hydroquinones from the Marine Sponge Spongia pertusa Esper” (J Nat Prod, 2017)

What was measured:
A549 = assay: Cytotoxicity against human A549 cells after 72 hrs by CCK8 assay; type: functional, cell-based; conditions: A549, 72 h
U-937 = assay: Cytotoxicity against human U937 cells after 72 hrs by CCK8 assay; conditions: U-937, 72 h
HeLa = assay: Cytotoxicity against human HeLa cells after 72 hrs by CCK8 assay; type: functional, cell-based
HepG2 = assay: Cytotoxicity against human HepG2 cells after 72 hrs by CCK8 assay; conditions: HepG2, 72 h
[1] = target: Cyclin-dependent kinase 2 (Homo sapiens, UniProt P24941); assay: Binding affinity to CDK2 (unknown origin) by surface plasmon resonance analysis
How it was run: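 CDK-2 amine-coupled to CM5 chip flow cell 2 (50 μg/mL in 10 mM acetate pH 4.5, ~5500 RU). BSA reference cell (pH 3.8, ~6000 RU) subtracted. Running buffer PBS pH 7.4, 25 °C, 30 μL/min. Analytes at several concentrations injected 120 s, 120 s dissociation, with solvent correction. Glycine-HCl pH 2.1 regeneration for 30 s. Kd from steady-state affinity model fit.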

Row | SMILES | IC50 (A549) | further results
1 | C=C1CCC[C@H]2[C@](C)(CC3=C(O)C(=O)C=C(NCCc4ccccc4)C3=O)[C@@H](C)CC[C@]12C | > 10 µM | IC50 (U-937): 0.6 µM; IC50 (HeLa): 5.4 µM; IC50 (HepG2): 3.5 µM
2 | C=C1CCC[C@H]2[C@]3(C)CC4=C(O[C@]3(C)CC[C@]12C)C(=O)C=C(NC)C4=O | > 10 µM | Kd [1]: 4.8 µM
3 | C=C1CCC[C@@]23OC4=C(C[C@]2(C)[C@@H](C)CC[C@@]13C)C(=O)C(OCC)=CC4=O | > 10 µM | 
4 | C=C1CCC[C@@H]2[C@@]1(C)CC[C@@]1(C)OC3=C(C[C@@]21C)C(=O)C(NC)=CC3=O | > 10 µM | 
5 | C=C1CCC[C@H]2[C@]3(C)CC4=C(O[C@]3(C)CC[C@]12C)C(=O)C=C(OCC)C4=O | > 10 µM | 
6 | C=C1CCC[C@@]23OC4=C(C[C@]2(C)[C@@H](C)CC[C@@]13C)C(=O)C(NC)=CC4=O | > 10 µM | 
7 | CCOC1=CC(=O)C2=C(C[C@@H]3[C@@]4(C)CCCC(C)(C)[C@@H]4CC[C@@]3(C)O2)C1=O | > 10 µM | 
8 | COc1cccc2c1C(=O)c1c(O)c3c(c(O)c1C2=O)C[C@@](O)(C(=O)CO)C[C@@H]3O[C@H]1C[C@H](N)[C@H](O)[C@H](C)O1 [DOXORUBICIN] | 0.1 µM | 
